# In ChEMBL document CHEMBL4270565, “Design, synthesis and antimicrobial evaluation of propylene-tethered ciprofloxacin-isatin hybrids” (Eur J Med Chem, 2018):
# Tested on: Mycobacterium tuberculosis
# Test: Potency index, ratio of ciprofloxacin MIC90 to compound MIC90 for isoniazid/rifampicin/ethambutol-resistant Mycobacterium tuberculosis after 7 days
# Assay type: functional
# Conditions: not given
row,SMILES,Ratio
1,Cc1ccc2c(c1)C(=O)C(=O)N2CCCN1CCN(c2cc3c(cc2F)c(=O)c(C(=O)O)cn3C2CC2)CC1,>=4 - 256

# Tested on: Mycobacterium tuberculosis
# Test: Potency index, ratio of isoniazid MIC90 to compound MIC90 for isoniazid/rifampicin/ethambutol-resistant Mycobacterium tuberculosis after 7 days
# Assay type: functional
# Conditions: not given
row,SMILES,Ratio
1,Cc1ccc2c(c1)C(=O)C(=O)N2CCCN1CCN(c2cc3c(cc2F)c(=O)c(C(=O)O)cn3C2CC2)CC1,>=4 - 256

# Tested on: Mycobacterium tuberculosis
# Test: Antimycobacterial activity against isoniazid/rifampicin/ethambutol-resistant Mycobacterium tuberculosis after 7 days
# Assay type: functional
# Conditions: 168 h
# Procedure, shortened: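 Rapid direct susceptibility test in 48-well plates. Two-fold dilutions of compound from DMSO stocks were mixed with an equal volume of bacterial suspension. Medium-only wells served as growth controls and water-only wells as no-growth controls. Plates were sealed and held at 37 C in a humid box, and controls were checked at 3 days. MIC (90% growth inhibition) was read visually by high-magnification observation of the cells and re-read at 7 days.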
row,SMILES,MIC90 [µg/mL]
1,CO/N=C1\C(=O)N(CCCN2CCN(c3cc4c(cc3F)c(=O)c(C(=O)O)cn4C3CC3)CC2)c2ccccc21,2
2,CO/N=C1\C(=O)N(CCCN2CCN(c3cc4c(cc3F)c(=O)c(C(=O)OCCCN3C(=O)/C(=N/OC)c5ccccc53)cn4C3CC3)CC2)c2ccccc21,64
3,CCO/N=C1\C(=O)N(CCCN2CCN(c3cc4c(cc3F)c(=O)c(C(=O)OCCCN3C(=O)/C(=N/OCC)c5ccccc53)cn4C3CC3)CC2)c2ccccc21,64
4,CCO/N=C1\C(=O)N(CCCN2CCN(c3cc4c(cc3F)c(=O)c(C(=O)O)cn4C3CC3)CC2)c2ccc(C)cc21,4
5,Cc1ccc2c(c1)C(=O)C(=O)N2CCCOC(=O)c1cn(C2CC2)c2cc(N3CCN(CCCN4C(=O)C(=O)c5cc(C)ccc54)CC3)c(F)cc2c1=O,32
6,CO/N=C1\C(=O)N(CCCN2CCN(c3cc4c(cc3F)c(=O)c(C(=O)O)cn4C3CC3)CC2)c2ccc(C)cc21,1
7,O=C1C(=O)N(CCCN2CCN(c3cc4c(cc3F)c(=O)c(C(=O)O)cn4C3CC3)CC2)c2ccccc21,0.5
8,CO/N=C1\C(=O)N(CCCN2CCN(c3cc4c(cc3F)c(=O)c(C(=O)OCCCN3C(=O)/C(=N/OC)c5cc(C)ccc53)cn4C3CC3)CC2)c2ccc(C)cc21,32
9,CCO/N=C1\C(=O)N(CCCN2CCN(c3cc4c(cc3F)c(=O)c(C(=O)O)cn4C3CC3)CC2)c2ccccc21,1
10,CCO/N=C1\C(=O)N(CCCN2CCN(c3cc4c(cc3F)c(=O)c(C(=O)OCCCN3C(=O)/C(=N/OCC)c5cc(C)ccc53)cn4C3CC3)CC2)c2ccc(C)cc21,64
11,O=C1C(=O)N(CCCOC(=O)c2cn(C3CC3)c3cc(N4CCN(CCCN5C(=O)C(=O)c6ccccc65)CC4)c(F)cc3c2=O)c2ccccc21,32
12,Cc1ccc2c(c1)C(=O)C(=O)N2CCCN1CCN(c2cc3c(cc2F)c(=O)c(C(=O)O)cn3C2CC2)CC1,0.5
13,O=C(O)c1cn(C2CC2)c2cc(N3CCNCC3)c(F)cc2c1=O [CIPROFLOXACIN],2
14,NNC(=O)c1ccncc1 [ISONIAZID],> 128
15,CO[C@H]1/C=C/O[C@@]2(C)Oc3c(C)c(O)c4c(O)c(c(/C=N/N5CCN(C)CC5)c(O)c4c3C2=O)NC(=O)/C(C)=C\C=C\[C@H](C)[C@H](O)[C@@H](C)[C@@H](O)[C@@H](C)[C@H](OC(C)=O)[C@@H]1C [RIFAMPIN],32

# Tested on: Mycobacterium tuberculosis
# Test: Potency index, ratio of rifampicin MIC90 to compound MIC90 for isoniazid/rifampicin/ethambutol-resistant Mycobacterium tuberculosis after 7 days
# Assay type: functional
# Conditions: not given
row,SMILES,Ratio
1,Cc1ccc2c(c1)C(=O)C(=O)N2CCCN1CCN(c2cc3c(cc2F)c(=O)c(C(=O)O)cn3C2CC2)CC1,>=4 - 256
